Measured values reported in ChEMBL document CHEMBL5136984, “Synthesis and antiproliferative activity of 6BrCaQ-TPP conjugates for targeting the mitochondrial heat shock protein TRAP1” (Eur J Med Chem, 2022).
pIC50: −log10 of the molar value. Activity calls are given as the source filed them. No cut-off for these calls is given here.

Assays:
MDA-MB-231 [1] = test: Cytotoxicity against human MDA-MB-231 cells assessed as induction of cell death incubated for 72 hrs by Celltiter Glo assay; format: functional; conditions: read-out: LC50 (the source's name)
Summary of the method: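 MDA-MB-231 cells were exposed to compounds for 72 h, and survival was quantified by CellTiter-Glo luminescence. From the curves, GI50 (50% growth inhibition), TGI (cell number equal to that at start), LC50 (end cell number 50% of start) and IC50 (50% inhibition of cell activity) were derived.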

MDA-MB-231 [2] = test: Cytotoxicity against human MDA-MB-231 cells assessed as concentration required for complete tumor growth inhibition incubated for 72 hrs by Celltiter Glo assay; format: functional
Summary of the method: (§1)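 MDA-MB-231 cells exposed for 72 h; survival quantified by CellTiter Glo luminescence. GI50 = 50% growth inhibition; TGI = concentration at which final cell number equals the starting number; LC50 and IC50 also derived from the same curves.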

MDA-MB-231 [3] = test: Cytotoxicity against human MDA-MB-231 cells assessed as cell growth inhibition incubated for 72 hrs by Celltiter Glo assay; format: functional, cell-based; conditions: for pIC50: MDA-MB-231, 72 h; for GI50: MDA-MB-231, time 72 hrs; summary of the method: as §1
HT-29 [4] = test: Induction of mitochondrial membrane potential depolarization in human HT-29 cells assessed as reduction in fluorescence intensity at 0.1 to 1 uM measured after 2 to 6 hrs by TMRE staining based analysis relative to control; format: functional; set-up: scale not given: the % may be the effect or the level left; conditions: dose 0.1-1 µM, time 2-6 hrs
Summary of the method: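 HT-29 cells (2,500/well) seeded the day before, exposed 2, 3 or 6 h at 0.1, 0.5 and 1 µM. CCCP 50 µM for 20 min served as depolarization control. TMRE added at 200 nM final for 20 min at 37 °C, fluorescence read by microplate, relative to untreated cells. 3–8 replicate wells per condition.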

HT-29 [5] = test: Cytotoxicity against human HT-29 cells assessed as inhibition of cell growth incubated for 72 hrs by MTT assay; format: functional, cell-based; conditions: HT-29, 72 h
Summary of the method: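 HT-29 cells (McCoy medium, 10% FBS, 2 mM glutamine) seeded at 2,500/well, treated 24 h later for 72 h. MTT (5 mg/mL solution) 2 h, formazan dissolved in DMSO, A570 corrected for cell-free blanks with compound. Untreated wells set as 100%. Quadruplicates, at least three independent experiments.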

K562 = test: Cytotoxicity against human K562 cells assessed as induction of cell death incubated for 72 hrs by MTT assay; format: functional; conditions: read-out: LC50 (the source's name)
Summary of the method: (§2)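 Cells were seeded at 2,500 per well and treated 24 h later for 72 h, with 4 replicates per condition and at least three independent experiments. MTT (5 mg/mL solution) was added for 2 h, then the medium was replaced by DMSO. Absorbance at 570 nm was blank-corrected using cell-free wells containing compound, and untreated cells were set as 100% metabolic activity.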

PC-3 = test: Cytotoxicity against human PC-3 cells assessed as induction of cell death incubated for 72 hrs by MTS assay; format: functional; conditions: read-out: LC50 (the source's name)
MDA-MB-231 [6] = test: Cytotoxicity against human MDA-MB-231 cells assessed as induction of cell death incubated for 72 hrs by MTT assay; format: functional; conditions: read-out: LC50 (the source's name); summary of the method: as §2
HCT-116 [7] = test: Cytotoxicity against human HCT-116 cells assessed as induction of cell death incubated for 72 hrs by MTT assay; format: functional; conditions: read-out: LC50 (the source's name); summary of the method: as §2
[8] = biological target: T1, Heat shock factor protein 1 (Homo sapiens) (UniProt Q00613); test: Induction of HSF-1 degradation in human HT-29 cells at 0.5 uM incubated for 24 hrs by Western blot analysis; format: cell-based
T1 sequence (whole entry): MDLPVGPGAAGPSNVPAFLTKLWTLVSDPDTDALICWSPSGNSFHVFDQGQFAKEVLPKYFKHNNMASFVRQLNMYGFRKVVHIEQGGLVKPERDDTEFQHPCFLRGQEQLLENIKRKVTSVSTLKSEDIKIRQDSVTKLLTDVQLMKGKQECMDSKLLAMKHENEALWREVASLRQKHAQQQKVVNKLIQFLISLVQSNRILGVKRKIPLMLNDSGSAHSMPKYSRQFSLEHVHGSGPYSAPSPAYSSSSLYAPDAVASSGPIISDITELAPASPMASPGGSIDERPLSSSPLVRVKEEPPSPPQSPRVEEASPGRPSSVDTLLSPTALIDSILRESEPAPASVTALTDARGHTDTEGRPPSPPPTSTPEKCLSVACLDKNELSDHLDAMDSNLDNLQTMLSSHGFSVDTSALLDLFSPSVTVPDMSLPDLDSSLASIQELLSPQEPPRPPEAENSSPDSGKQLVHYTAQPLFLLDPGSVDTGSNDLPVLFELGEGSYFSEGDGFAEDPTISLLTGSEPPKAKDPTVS
Summary of the method: (§3)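 HT-29 cells treated 24 h, lysed in RIPA with protease inhibitors 30 min on ice. 30 µg protein denatured at 95 °C with β-mercaptoethanol, run on 4–15% stain-free gels, transferred to PVDF. Blocked in 5% milk/TBS-Tween, primary antibody overnight at 4 °C, HRP secondary 1 h, ECL detection. Signals normalized to stain-free total protein. Blots in duplicate.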

HT-29 [9] = test: Downregulation of SDHA protein expression in human HT-29 cells incubated for 24 hrs by Western blot analysis; format: functional, cell-based; conditions: dose 0.1-1 µM, DDE = dose-dependent effect
Summary of the method: (§4)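 HT-29 cells exposed 24 h at 0.1, 0.5 and 1 µM; RIPA lysates, 30 µg protein on 4–15% stain-free SDS-PAGE, PVDF transfer. Anti-SDH-A (mouse, 1:500) or anti-SDH-B (rabbit, 1:250) overnight at 4 °C, HRP secondary, ECL. Densitometry normalized to stain-free total protein; duplicate blots.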

HT-29 [10] = test: Downregulation of SDHB protein expression in human HT-29 cells incubated for 24 hrs by Western blot analysis; format: functional, cell-based; conditions: dose 0.1-1 µM, DDE = dose-dependent effect; summary of the method: as §4
HT-29 [11] = test: Cytotoxicity against human HT-29 cells assessed as reduction in viable cells incubated for 72 hrs by trypan blue staining based optical microscopic analysis relative to control; format: functional, cell-based; conditions: HT-29, 72 h
Summary of the method: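 HT-29 cells seeded at 30,000/well, treated 24 h later for 72 h. Cells washed with PBS, trypsinized, resuspended in medium and mixed 1:1 with trypan blue. Viable and dead cells counted by optical microscopy on a counting slide. Each condition analysed 3 times.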

HT-29 [12] = test: Downregulation of HSP70 protein expression in human HT-29 cells at 0.1 to 0.5 uM incubated for 24 hrs by Western blot analysis; format: functional, cell-based; conditions: dose 0.1-0.5 µM; summary of the method: as §3
HT-29 [13] = test: Downregulation of HSP27 protein expression in human HT-29 cells at 0.1 to 0.5 uM incubated for 24 hrs by Western blot analysis; format: functional, cell-based; conditions: dose 0.1-0.5 µM; summary of the method: as §3
HT-29 [14] = test: Cytotoxicity against human HT-29 cells assessed as dead cells at 0.1 to 2 uM incubated for 72 hrs by trypan blue staining based optical microscopic analysis relative to control; format: functional; conditions: dose 0.1-2 µM
Summary of the method: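 HT-29 cells were grown in McCoy medium with 10% FBS and 2 mM L-glutamine at 37 °C under 5% CO2, seeded at 30,000 per well and treated 24 h later for 72 h. Cells were PBS-washed, trypsinized, mixed 1:1 with trypan blue, and viable and dead cells were counted by light microscopy. Each condition was run three times.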

HCT-116 [15] = test: Cytotoxicity against human HCT-116 cells assessed as cell viability at 1 uM incubated for 72 hrs by MTT assay relative to control; format: functional; conditions: read-out: Activity
Summary of the method: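 MTT read-out after 72 h exposure; 2,500 cells/well seeded and treated 24 h later. MTT solution (5 mg/mL) added for 2 h, medium replaced by DMSO, absorbance at 570 nm corrected for cell-free blanks with compound. Untreated cells taken as 100% metabolic activity. Quadruplicate wells, experiment repeated at least three times.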

HT-29 [16] = test: Cytotoxicity against human HT-29 cells assessed as cell mortality at 0.1 to 1 uM incubated for 2 to 6 hrs by MTT assay; format: toxicity, cell-based; conditions: ht-29, 1 µM, dose lower 0.1 µM, time lower 2 hrs, dose upper 1 µM, time upper 6 hrs
[17] = Drug localization in vesicle of human A549 cells at 2 uM measured after 4 hrs by MitoTracker Deep Red based confocal microscopic analysis; conditions: a549, 4 h

| Structure (SMILES) | CC50 (MDA-MB-231 [1]) [nM] | EC (MDA-MB-231 [2]) [µM] | pIC50 (MDA-MB-231 [3]) | GI50 (MDA-MB-231 [3]) [nM] | further results |
| --- | --- | --- | --- | --- | --- |
| Cn1c(=O)c(NC(=O)c2ccc(OCCCC[P+](c3ccccc3)(c3ccccc3)c3ccccc3)cc2)cc2cc(Br)ccc21.[Br-] | 110 | 0.091 | 7.09 | 76 |  |
| Cn1c(=O)c(NC(=O)c2ccc(OCCC[P+](c3ccccc3)(c3ccccc3)c3ccccc3)cc2)cc2cc(Br)ccc21.[Br-] | 380 | 0.16 |  | 60 |  |
| Cn1c(=O)c(NC(=O)c2ccc(OCCCCCCCCCCCC[P+](c3ccccc3)(c3ccccc3)c3ccccc3)cc2)cc2cc(Br)ccc21.[Br-] | 17900 | 15.2 |  | 11000 |  |
| Cn1c(=O)c(NC(=O)c2ccc(OCCCCCCC[P+](c3ccccc3)(c3ccccc3)c3ccccc3)cc2)cc2cc(Br)ccc21.[Br-] | 490 | 0.18 | 7.09 | 65 |  |
| OCCCCCCCCCC[P+](c1ccccc1)(c1ccccc1)c1ccccc1.[Br-] |  |  |  |  | Activity (HT-29 [4]): <=35% |
| Cn1c(=O)c(NC(=O)c2ccc(OCCCCCCCCCC[P+](c3ccccc3)(c3ccccc3)c3ccccc3)cc2)cc2ccccc21.[Br-] | 310 | 0.092 | 7.31 | 26 |  |
| COc1ccc(C(=O)Nc2cc3cc(Br)ccc3n(C)c2=O)cc1 | 380 | 0.16 |  | 60 | pIC50 (HT-29 [5]): < 4.70; CC50 (K562): 48000 nM; Activity (HT-29 [4]): -30%; CC50 (PC-3): 10000 nM; CC50 (MDA-MB-231 [6]): 2000 nM; CC50 (HCT-116 [7]): 7000 nM |
| Cn1c(=O)c(NC(=O)c2ccc(OCCCCCCCCCC[P+](c3ccccc3)(c3ccccc3)c3ccccc3)cc2)cc2cc(Br)ccc21.[Br-] | 180 | 0.037 | 8.10 | 8 | Activity [8]: Active; pIC50 (HT-29 [5]): > 7.00; Activity (HT-29 [9]): Dde; Activity (HT-29 [10]): Dde; CC50 (K562): 107 nM; pIC50 (HT-29 [11]): > 7.00; Activity (HT-29 [12]): Active; Activity (HT-29 [4]): <=68%; CC50 (PC-3): 300 nM; Activity (HT-29 [13]): Active; CC50 (MDA-MB-231 [6]): 180 nM; Activity (HT-29 [14]): <10%; viability at 1 µM (HCT-116 [15]): 11%; Activity (HT-29 [16]): Non-Toxic; CC50 (HCT-116 [7]): 36 nM |
| Cn1c(=O)c(NC(=O)c2ccc(O)cc2)cc2cc(Br)ccc21 | 17600 | 10.97 | 5.15 | 5790 |  |
| Cn1c(=O)c(NC(=O)c2ccc(OCCCCCCCCCCOc3ccc(N(c4ccc(/C=C/c5cc[n+](C)cc5)cc4)c4ccc(/C=C/c5cc[n+](C)cc5)cc4)cc3)cc2)cc2cc(Br)ccc21.[I-].[I-] |  |  |  |  | Drug uptake [17]: Active; viability at 1 µM (HCT-116 [15]): 95% |
| Cn1c(=O)c(NC(=O)c2ccc(OCCCCC[P+](c3ccccc3)(c3ccccc3)c3ccccc3)cc2)cc2cc(Br)ccc21.[Br-] | 100 | 0.093 | 7.06 | 83 |  |
| Cn1c(=O)c(NC(=O)c2ccc(OCCCCCCCCCCBr)cc2)cc2cc(Br)ccc21 |  |  | 5.15 |  |  |
